Myeloid diff 2 = promotes myeloid progenitor differentiation; ER-HoxA9 myeloid progenitors, lysozyme-GFP differentiation, flow cytometry; calls only at 10 µM; 360,000 compounds, 1% hits;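 active means normalized GFP-positive differentiation at or above the plate's own cutoff, the solvent-only control mean plus 3 SD; inconclusive means no clear call, values can overlap the other calls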;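 further: cells exposed to compound for four days before flow analysis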
ATG4B inhibitor = inhibitors of human ATG4B cysteine protease | Q9Y4P1 | ATG4B cleavage of LC3-PLA2, NBD-HPC fluorescence, 1 h | inhibition, % at 8.33 µM | 340,000 compounds, 0.51% hits | AID 504462; in the data active means inhibition above about 40%
Target sequence (Q9Y4P1 whole entry, looked up): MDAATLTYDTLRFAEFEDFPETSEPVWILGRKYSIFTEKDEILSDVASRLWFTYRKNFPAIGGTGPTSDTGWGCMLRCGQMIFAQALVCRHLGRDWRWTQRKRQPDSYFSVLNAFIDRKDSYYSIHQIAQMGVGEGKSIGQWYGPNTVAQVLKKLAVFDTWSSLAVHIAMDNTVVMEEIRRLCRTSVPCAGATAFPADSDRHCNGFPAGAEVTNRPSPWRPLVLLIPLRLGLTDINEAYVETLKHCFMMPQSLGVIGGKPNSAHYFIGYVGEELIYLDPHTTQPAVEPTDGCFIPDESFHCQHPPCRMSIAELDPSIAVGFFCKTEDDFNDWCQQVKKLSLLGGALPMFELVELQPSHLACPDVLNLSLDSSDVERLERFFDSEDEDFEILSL
CendR NRP1 mod = alters CendR peptide binding to human NRP-1. O14786. inhibition, % at 25 µM. AID 602438. FAM-RPARPAR peptide binding to NRP-1, fluorescence polarization. 360,000 compounds, 0.85% hits;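 active means inhibition or corrected inhibition above about 18%, plus a signal ratio from 0.5 to 1.5, limit read from the data, passing the limit was not always enough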
ABCB6 inh MLPCN = human ABCB6 transporter inhibition; Q9NP58; K562-ABCB6 porphyrin accumulation, flow cytometry, 1 h; hits give low values; fluorescence ratio to DMSO, % at 10 µM; 360,000 compounds, 0.19% hits; AID 602162;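 active means fluorescence ratio to DMSO below 75%, the collection mean minus 3 SD; inconclusive means too few cells collected in the well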;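 further: signal is porphyrin accumulated inside mitochondria; 100% equals median channel fluorescence of DMSO control wells; lower ratio means ABCB6 inhibition with less porphyrin fluorescence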
Exocytosis inh = lytic granule exocytosis inhibition; 360,000 compounds, 0.66% hits; TALL-104 LAMP-1 surface exposure, flow cytometry; cells stimulated with thapsigargin and PMA; inhibition, % at 10 µM;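 active means inhibition above about 55%, limit read from the data; inconclusive means no clear call, values can overlap the other calls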
Arr AP2 block = human beta-arrestin and AP2 interaction inhibition; AID 504490; inhibition, % at 10 µM; 340,000 compounds, 0.31% hits; FITC-arrestin peptide / GST-AP2 beads, flow cytometry; AP2 beta2 appendage carries R879A mutation;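 active means inhibition above a set limit, near 3 SD of compounds lacking own fluorescence, cut at about 54% in these data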;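 further: plate controls were DMSO wells for no effect and 5 µM unlabelled arrestin peptide for full effect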
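System: GST-tagged AP2 beta2-adaptin appendage (R879A) on 4 µm glutathione beads / Reagent: FITC-arrestin peptide, 50 nM / Detection: HyperCyt-sampled flow cytometry, FL1 channel, ex 488/em 535 nm / Timing: 12 min plus 1 h, RT / Buffer or medium: PBS plus Tween 20 (0.05%) and BSA (0.1%)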
* marks the source's active call; other numbers are inactive results; i = inactive; ? = inconclusive; . = no result given; + = active, no number. Rows were chosen to be rich in hits. Some 3.3% of all compounds tested hit in one or more screens of this group.

SMILES | Myeloid diff 2 | ATG4B inhibitor | CendR NRP1 mod | ABCB6 inh MLPCN | Exocytosis inh | Arr AP2 block
Fc1ccc(CNC(=S)NC2CCCC2)cc1 | i | 17.4 | 32.0* | 104.0 | -0.9 | -7.2
C=CCC(Nc1ccccc1)C12C=CC(O1)C(C(=O)OC)=C2C(=O)OC (centres undefined) | ? | -8.6 | 8.5 | 93.0 | 89.8* | 0.6
CCOc1ccc(-c2nnc(-c3ccccc3)n2-c2ccccc2)cc1 | i | 4.2 | -12.6 | 96.0 | -2.5 | 7.3
CCc1ccccc1NC(=O)c1ccccc1Sc1ccc([N+](=O)[O-])cc1Cl | i | -11.4 | -5.8 | 98.0 | 1.4 | -1.0
CCCCOc1ccc(S(=O)(=O)Nc2ccc(NC(C)=O)cc2)cc1 | + | -7.5 | -0.9 | 97.0 | 2.2 | -0.2
NCc1cc2c3c(c1)CCCN3CCC2 | i | -1.4 | 39.8* | 101.0 | -8.6 | 12.2
COc1ccc(-n2nc3c(N4CCC(C(=O)NCc5ccccc5C)CC4)nnc(C)c3c2C)cc1 | i | 54.1* | -35.9 | 99.0 | 34.4 | 22.6
C[C@@H](NC(=O)c1nc[nH]c1C(=O)NCc1ccccc1)c1ccccc1 | i | -0.1 | 26.4* | 90.0 | 6.0 | -3.4
O=C(C1=C[C@@H](c2ccc(C(F)(F)F)cc2)C[C@@H](OCc2ccc(CO)cc2)O1)N1CCN(Cc2ccccc2)CC1 | i | 2.8 | -7.3 | 98.0 | -2.0 | 7.1
COc1cc2nc(/C=C/c3ccc(N(C)C)cc3)sc2cc1SC | + | 3.4 | 135.1 | 208.0 | 15.5 | 9.2
N#CC1(C#N)C(C(N)=O)C1c1ccccc1 (centres undefined) | i | 26.9 | -54.0 | 99.0 | -0.9 | 3.2
Cc1ccc2nc(NC(=O)Cc3cccs3)sc2c1 | i | -1.1 | -6.0 | 85.0 | 0.1 | 0.8
Cc1ccc2nc3cc([N+](=O)[O-])cc([N+](=O)[O-])c3cc2c1 | ? | -9.1 | -5.3 | 110.0 | 63.4* | 18.7
CC(=O)Oc1ccc(C(=O)Nc2ccccc2NC(=O)c2ccc(OC(C)=O)cc2)cc1 | i | -1.6 | -2.4 | 98.0 | 57.7* | -12.2
COC(=O)c1ccc(C[n+]2ccccc2)cc1 | i | 2.0 | 0.3 | 105.0 | -7.0 | 13.9
O=C(O)CSc1nnc(COc2cccc3cccnc23)n1-c1cccc(C(F)(F)F)c1 | . | 10.3 | . | . | . | .
C/C(=N\NC(=O)c1cc(-c2cccs2)nc2ccccc12)c1ccccn1 | ? | -11.0 | 30.2* | 94.0 | -0.9 | -1.2
O=C(NCc1ccccn1)c1cc(-c2ccc(-c3ccccc3)cc2)nc2ccccc12 | + | 25.5 | -0.1 | 98.0 | -2.6 | 2.9
CC(=O)Nc1ccc(-c2ccnc3c2CC(C(=O)Nc2cccnc2)O3)cc1 (centres undefined) | i | . | 27.3* | 81.0 | -7.8 | .
Nc1cc(=O)[nH]c(SCC(=O)N2N=C(c3ccc(Cl)cc3)CC2c2ccco2)n1 (centres undefined) | i | 3.3 | -17.1 | 101.0 | 1.8 | 0.3
CC(=O)Nc1cc(-c2ccccc2N(C)C)cn2c(-c3cccc(C(F)(F)F)c3)cnc12 | + | . | 127.7 | 114.0 | 27.1 | .
Nc1ccc2c3c(cccc13)-c1ccccc1-2 | + | -3.2 | 141.2 | 784.0 | 0.5 | 0.2
Cc1c(Nc2ccc3nonc3c2[N+](=O)[O-])c(=O)n(-c2ccccc2)n1C | i | -6.5 | 10.7 | 92.0 | 1.3 | 10.7
CC1=C(C(=O)N(C)C)CC(CC(=O)NCCc2ccccn2)C(=O)N1Cc1ccc(C(C)(C)C)cc1 (centres undefined) | i | . | 2.7 | 89.0 | 0.8 | .
C=CCNC(=S)/C(=C(/[O-])c1ccccc1Br)[n+]1ccccc1 | i | -3.0 | -12.1 | 99.0 | -0.1 | 7.4
SMILES | Myeloid diff 2 | ATG4B inhibitor | CendR NRP1 mod | ABCB6 inh MLPCN | Exocytosis inh | Arr AP2 block
Cc1ccc(C(C)(C)C)cc1S(=O)(=O)Nc1nc2ccccc2nc1Cl | i | -10.1 | -5.0 | 96.0 | 23.0 | 8.3
C[C@@H](NC(=O)c1nc[nH]c1C(=O)N1CCN(c2ccccc2)CC1)c1ccccc1 | i | -7.7 | 21.5* | 97.0 | -14.9 | -9.6
O=[N+]([O-])c1ccc(COc2ccc(-c3[nH]ncc3-c3ccccc3)c(O)c2)cc1 | i | -6.2 | 2.7 | 92.0 | 11.0 | 41.9
COc1ccc(-n2c(=S)[nH]c3cc(C(=O)N(C)Cc4ccccc4)ccc3c2=O)cc1 | i | 1.2 | -2.2 | 94.0 | 7.4 | 21.7
COc1ccc(NC(=S)N(CCc2c(C)[nH]c3ccc(C)cc23)Cc2cccnc2)cc1 | i | -15.1 | 5.0 | 94.0 | 9.6 | 5.7
CCOC(=O)c1c(NC(=O)Cn2cnc3scc(-c4ccc(C)cc4)c3c2=O)sc(C)c1C | i | 8.8 | 0.1 | 98.0 | 0.8 | -7.6
Clc1ccc2c(N/N=C/c3cccc(Br)c3)ccnc2c1 | i | 38.0 | 17.3 | 95.0 | 73.9* | 27.3
Cc1ccc(NC(=O)COC(=O)Cn2nc(C)c([N+](=O)[O-])c2C)c([N+](=O)[O-])c1 | i | 4.0 | -17.1 | 103.0 | 1.7 | 4.7
COC(=O)c1ccc(C(=O)OC)c(NC(=O)CSCc2ccccc2Br)c1 | i | 7.8 | 1.4 | 96.0 | -0.2 | 31.1
COc1ccc(C(=O)/C(=C\c2ccco2)N2C=CC=CC2=C(C#N)C#N)cc1 | ? | 3.9 | 0.8 | 106.0 | 64.9* | 19.3
O=C(Nc1ccc(O)c(-c2nc3ccccc3o2)c1)C1(c2ccccc2)CCCC1 | + | -5.6 | -3.5 | 91.0 | -1.0 | -1.7
COc1ccc2c(c1)CC/C(=C\Nc1ccc3c(c1)OCO3)C2=O | i | 7.8 | -97.6 | 100.0 | 101.0* | 30.1
O=C(c1cc(Br)ccc1OC(F)F)N1CCN2CCCC2C1 (centres undefined) | i | -3.6 | 1.4 | 84.0 | -3.6 | -5.5
Cc1sc(NC(=O)COc2ccccc2)c(C#N)c1-c1ccccc1 | i | -0.2 | -13.5 | 96.0 | 2.0 | 17.8
Cc1cccc(Nc2ccccc2C(=O)OCC(=O)NCc2ccco2)c1C | i | 24.1 | -15.3 | 95.0 | -9.5 | 13.6
CCc1nc(N)nc(N)c1-c1ccc(Cl)cc1 | + | -2.2 | -3.5 | 95.0 | -3.9 | 5.3
CCOC(=O)N1CCN(C(=O)COC(=O)c2oc3ccc(OC)cc3c2C)CC1 | i | -10.8 | 23.0* | 97.0 | -12.6 | -10.5
CCC1=Nc2cc(C(=O)NCc3ccco3)ccc2Sc2ccc(C)cc21 | ? | 51.2* | 2.7 | 98.0 | -1.5 | 24.6
c1ccc(C2=Nn3c(nnc3-c3ccncc3)SC2)cc1 | i | -0.8 | -2.4 | 100.0 | 2.0 | -5.2

Source: PubChem BioAssay (several laboratories)
